Laboratory results taken from ChEMBL document CHEMBL4270638, “Sulfonyl-containing phenyl-pyrrolyl pentane analogues: Novel non-secosteroidal vitamin D receptor modulators with favorable physicochemical properties, pharmacokinetic properties and anti-tumor activity” (Eur J Med Chem, 2018).
Calls of active or inactive are those of the source. The calls are words filed in the database; no cut-off is given here.

Columns and labels:
MCF7 [1] = assay: Antiproliferative activity against human MCF7 cells after 24 hrs by MTT assay; assay type: functional, cell-based; settings: MCF7, 24 h
PC-3 = assay: Antiproliferative activity against human PC3 cells after 24 hrs by MTT assay; assay type: functional, cell-based; settings: PC-3, 24 h
Vitamin D3 receptor = target: T1, Vitamin D3 receptor (Homo sapiens, UniProt P11473); assay: Displacement of fluormone VDR red from human full-length VDR after 4 hrs by fluorescence polarization assay
T1 sequence (P11473 whole entry): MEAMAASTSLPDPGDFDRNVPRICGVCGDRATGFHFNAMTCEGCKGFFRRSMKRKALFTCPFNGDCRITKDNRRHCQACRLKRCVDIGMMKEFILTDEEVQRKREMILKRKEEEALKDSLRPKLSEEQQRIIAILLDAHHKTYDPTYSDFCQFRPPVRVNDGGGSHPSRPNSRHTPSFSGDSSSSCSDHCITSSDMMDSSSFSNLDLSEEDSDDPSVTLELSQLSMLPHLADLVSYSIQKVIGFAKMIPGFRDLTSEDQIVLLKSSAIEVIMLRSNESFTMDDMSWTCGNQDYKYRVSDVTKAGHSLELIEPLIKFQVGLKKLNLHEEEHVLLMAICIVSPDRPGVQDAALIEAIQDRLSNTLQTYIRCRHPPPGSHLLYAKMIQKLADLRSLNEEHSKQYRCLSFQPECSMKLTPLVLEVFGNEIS

MCF7 [2] = assay: Cell cycle arrest in human MCF7 cells expressing scrambled siRNA assessed as accumulation at G0/G1 phase at 1 uM after 24 hrs by propidium iodide staining based flow cytometry (reference value: 49.28%); assay type: functional
MCF7 [3] = assay: Antiproliferative activity against human MCF7 cells expressing VDR siRNA assessed as reduction in BrdU incorporation after 16 hrs by ELISA; assay type: functional, cell-based; settings: MCF7, 16 h
MCF7 [4] = assay: Cell cycle arrest in human MCF7 cells expressing scrambled siRNA assessed as accumulation at S phase at 1 uM after 24 hrs by propidium iodide staining based flow cytometry (reference value: 29.79%); assay type: functional
MCF7 [5] = assay: Cell cycle arrest in human MCF7 cells expressing VDR siRNA assessed as accumulation at G0/G1 phase at 1 uM after 24 hrs by propidium iodide staining based flow cytometry (reference value: 49.17%); assay type: functional
MCF7 [6] = assay: Cell cycle arrest in human MCF7 cells expressing VDR siRNA assessed as accumulation at S phase at 1 uM after 24 hrs by propidium iodide staining based flow cytometry (reference value: 32%); assay type: functional
MCF7 [7] = assay: Induction of apoptosis in human MCF7 cells expressing scrambled siRNA assessed as live cells at 1 uM after 24 hrs by Annexin-V-FITC/propidium iodide staining based flow cytometry (reference value: 97.93%); assay type: functional
MCF7 [8] = assay: Induction of apoptosis in human MCF7 cells expressing scrambled siRNA assessed as early apoptotic cells at 1 uM after 24 hrs by Annexin-V-FITC/propidium iodide staining based flow cytometry (reference value: 0.93%); assay type: functional
MCF7 [9] = assay: Induction of apoptosis in human MCF7 cells expressing scrambled siRNA assessed as late apoptotic cells at 1 uM after 24 hrs by Annexin-V-FITC/propidium iodide staining based flow cytometry (reference value: 0.98%); assay type: functional
MCF7 [10] = assay: Induction of apoptosis in human MCF7 cells expressing scrambled siRNA assessed as necrotic cells at 1 uM after 24 hrs by Annexin-V-FITC/propidium iodide staining based flow cytometry (reference value: 0.16%); assay type: functional
MCF7 [11] = assay: Induction of apoptosis in human MCF7 cells expressing VDR siRNA assessed as early apoptotic cells at 1 uM after 24 hrs by Annexin-V-FITC/propidium iodide staining based flow cytometry (reference value: 0.49%); assay type: functional
MCF7 [12] = assay: Induction of apoptosis in human MCF7 cells expressing VDR siRNA assessed as necrotic cells at 1 uM after 24 hrs by Annexin-V-FITC/propidium iodide staining based flow cytometry (reference value: 0.15%); assay type: functional
MCF7 [13] = assay: Induction of apoptosis in human MCF7 cells assessed as upregulation of p21 expression at 1 uM after 24 hrs by Western blot analysis; assay type: functional, cell-based
Outline: (§1)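 MCF-7 cells treated at 1 µM for 24 h. Lysates resolved by 10% SDS-PAGE and transferred to PVDF. Probed with rabbit anti-p21, anti-p27 and anti-Bax antibodies, with mouse anti-β-actin as loading control. HRP-conjugated secondary antibodies; bands detected on an infrared scanner.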

MCF7 [14] = assay: Induction of apoptosis in human MCF7 cells assessed as upregulation of p27 expression at 1 uM after 24 hrs by Western blot analysis; assay type: functional, cell-based; outline: as §1
MCF7 [15] = assay: Induction of apoptosis in human MCF7 cells assessed as upregulation of Bax expression at 1 uM after 24 hrs by Western blot analysis; assay type: functional, cell-based; outline: as §1
[16] = Half life in rat liver microsomes in presence of NADPH by HPLC method; assay type: ADME, microsome
Outline: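 Compounds incubated with rat liver microsomes plus NADPH. Remaining compound quantified by HPLC at 0, 5, 10, 20, 30, 45, 60 and 90 min, and half-life calculated.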

[17] = Mean residence time in Sprague-Dawley rat at 5 mg/kg, iv by HPLC method; assay type: ADME, organism-based; settings: in vivo
Outline: (§2)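 Male Sprague-Dawley rats, 180–220 g, n = 3 per group. Dosed iv at 5 mg/kg or ip at 20 mg/kg in ethanol/EL/saline (1:1:18). Plasma sampled at 0, 0.083, 0.167, 0.25, 0.5, 1, 2, 4, 8, 12 and 24 h and centrifuged 12000 rpm for 10 min. Plasma drug measured by HPLC; parameters by PK modelling; mean ± SD.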

[18] = AUC in Sprague-Dawley rat at 20 mg/kg, ip by HPLC method; assay type: ADME, organism-based; settings: in vivo; outline: as §2
[19] = Clearance in Sprague-Dawley rat at 20 mg/kg, ip by HPLC method; assay type: ADME, organism-based; settings: in vivo; outline: as §2
[20] = Bioavailability in Sprague-Dawley rat at 20 mg/kg, ip by HPLC method; assay type: ADME, organism-based; settings: in vivo; outline: as §2
Mus musculus [21] = assay: Toxicity in Balb/c nude mouse xenografted with human MCF7 cells assessed as effect on body weight at 10 mg/kg, ip administered three times a week for three weeks starting from day 7 after tumor cell inoculation; assay type: organism-based; settings: in vivo
Outline: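 […] BALB/c-nu mice, 10 weeks old. 1×10^7 MCF-7 cells injected into the left fourth mammary fat pad; dosing began at about 50 mm3 tumour volume (day 7), n = 5 per group. Dosed ip at 10 mg/kg in ethanol/EL/saline 1:1:18, three times weekly for three weeks. Tumour volume by calipers = length × width² × 0.5; tumour weight and body weight recorded.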

MCF7 [22] = assay: Antitumor activity against human MCF7 cells xenografted in Balb/c nude mouse assessed as increase in Bax expression at 10 mg/kg, ip administered three times a week for three weeks starting from day 7 after tumor cell inoculation by immunohistochemical analysis; assay type: functional, organism-based
Mus musculus [23] = assay: Hypercalcemic effect in Balb/c nude mouse xenografted with human MCF7 cells assessed as effect on serum calcium level at 10 mg/kg, ip administered three times a week for three weeks starting from day 7 after tumor cell inoculation measured on day 17 during compound dosing (reference value: 0.6 umol/ml); assay type: ADME, organism-based; settings: in vivo
Mus musculus [24] = assay: Hypercalcemic effect in Balb/c nude mouse xenografted with human MCF7 cells assessed as effect on serum calcium level at 10 mg/kg, ip administered three times a week for three weeks starting from day 7 after tumor cell inoculation measured on day 27 (reference value: 0.6 umol/ml); assay type: ADME, organism-based; settings: in vivo

Structure (SMILES) | IC50 (MCF7 [1]) [µM] | IC50 (PC-3) [µM] | IC50 (Vitamin D3 receptor) [µM] | Activity (MCF7 [2]) [%] | IC50 (MCF7 [3]) [µM] | Activity (MCF7 [4]) [%] | Activity (MCF7 [5]) [%] | Activity (MCF7 [6]) [%] | Activity (MCF7 [7]) [%] | Activity (MCF7 [8]) [%] | Activity (MCF7 [9]) [%] | Activity (MCF7 [10]) [%] | Activity (MCF7 [11]) [%] | Activity (MCF7 [12]) [%] | Activity (MCF7 [13]) | Activity (MCF7 [14]) | Activity (MCF7 [15]) | half-life [16] [h] | MRT [17] [h] | AUC [18] [ng·h/mL] | other results
CCN(CC)CCNC(=O)c1cc(C(CC)(CC)c2ccc(OCS(=O)(=O)c3ccccc3)c(C)c2)cn1CC | 2.03 | 6.08 | 0.125 | 55.96 | > 50 | 29.66 | 50.69 | 26.36 | 94.96 | 1.21 | 3.37 | 0.46 | 0.7 | 0.25 | Active | Active | Active | 0.987 | 9.72 | 12000 | CL/F [19]: 27.7 mL/min; bioavailability [20]: 40.3%; Activity (Mus musculus [21]): Non-Toxic; Activity (MCF7 [22]): Active; Activity (Mus musculus [23]): Non-Toxic; Activity (Mus musculus [24]): Non-Toxic
CCN(CC)CCNC(=O)c1ccc(C(CC)(CC)c2ccc(OCSC)c(C)c2)n1CC | 5.16 | 4.01 | 0.0891 | 55.26 | > 50 | 27.95 | 50.3 | 32.42 | 94.7 | 1.31 | 3.65 | 0.34 | 0.47 | 0.51 | Active | Active | Active | 0.954 | 8.08 | 20400 | CL/F [19]: 16.5 mL/min; bioavailability [20]: 43.2%; Activity (Mus musculus [21]): Non-Toxic; Activity (MCF7 [22]): Active; Activity (Mus musculus [23]): Non-Toxic; Activity (Mus musculus [24]): Non-Toxic
